ChEMBL document CHEMBL3046823, “Insect muscarinic acetylcholine receptor: pharmacological and toxicological profiles of antagonists and agonists” (J Agric Food Chem, 2007)

Columns and labels:
[1] = molecular target: T1, Muscarinic acetylcholine receptor DM1 (Drosophila melanogaster, UniProt P16395); assay: Displacement of [3H]QNB from Drosophila melanogaster mAChR by scintillation counting
Musca domestica [2] = assay: Toxicity to Musca domestica (house fly) assessed as mortality at 75 ug/fly measured after 1.5 hr; type: functional
Procedure, shortened: (§1)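 Insecticide-susceptible adult female Musca (~25 mg) received PPP (2.5 µg/fly in 0.5 µL acetone, abdominal ventrum), then 90 min at room temperature. The compound (active ingredient) was given by intrathoracic injection in 0.22 µL water or 25-50% Me2SO/water. Mortality was scored at 0.5, 1.0, 1.5, 2.5 and 24 h.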

Musca domestica [3] = assay: Toxicity to Musca domestica (house fly) assessed as mortality at 75 ug/fly measured after 24 hr; type: functional; procedure, shortened: as §1
Musca domestica [4] = assay: Toxicity to Musca domestica (house fly) assessed as mortality at 25 ug/fly measured after 0.5 hr; type: functional; procedure, shortened: as §1
[5] = molecular target: T1, Muscarinic acetylcholine receptor DM1; assay: Displacement of [3H]AF-DX 384 from Drosophila melanogaster mAChR by scintillation counting
Musca domestica [6] = assay: Toxicity to Musca domestica (house fly) assessed as mortality at 25 ug/fly measured after 2.5 hr; type: functional; procedure, shortened: as §1
Musca domestica [7] = assay: Toxicity to Musca domestica (house fly) assessed as mortality at 75 ug/fly measured after 0.5 hr; type: functional; procedure, shortened: as §1
Musca domestica [8] = assay: Toxicity to Musca domestica (house fly) assessed as mortality at 25 ug/fly measured after 24 hr; type: functional; procedure, shortened: as §1
Musca domestica [9] = assay: Toxicity to Musca domestica (house fly) assessed as mortality at 75 ug/fly measured after 2.5 hr; type: functional; procedure, shortened: as §1
Musca domestica [10] = assay: Toxicity to Musca domestica (house fly) assessed as mortality at 75 ug/fly measured after 1 hr; type: functional; procedure, shortened: as §1
Musca domestica [11] = assay: Toxicity to Musca domestica (house fly) assessed as mortality at 25 ug/fly measured after 1 hr; type: functional; procedure, shortened: as §1
Musca domestica [12] = assay: Toxicity to Musca domestica (house fly) assessed as mortality at 25 ug/fly measured after 1.5 hr; type: functional; procedure, shortened: as §1
Musca domestica [13] = assay: Ex vivo inhibition of [3H]QNB binding in brain of Musca domestica (house fly) at 25 ug/fly measured after 0.5 hr; type: functional
Procedure, shortened: (§2)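 Adult female houseflies pretreated with PPP (2.5 µg/fly, topical in acetone, 90 min), then dosed by intrathoracic injection in 0.22 µL water or 25-50% Me2SO/water. Heads were taken 0.5 or 24 h later and homogenized (50 per batch) in 50 mM sodium phosphate pH 7.4. Filtrate (~800 µg protein) was bound with 0.5 nM [3H]QNB, 60 min, 25 °C. Values are relative to vehicle-treated flies; 6−8 measurements over two experiments.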

Musca domestica [14] = assay: Ex vivo inhibition of [3H]QNB binding in brain of Musca domestica (house fly) at 75 ug/fly measured after 24 hr; type: functional; procedure, shortened: as §2
Musca domestica [15] = assay: Ex vivo inhibition of [3H]QNB binding in brain of Musca domestica (house fly) at 25 ug/fly measured after 24 hr; type: functional; procedure, shortened: as §2
Musca domestica [16] = assay: Ex vivo inhibition of [3H]QNB binding in brain of Musca domestica (house fly) at 75 ug/fly measured after 0.5 hr; type: functional; procedure, shortened: as §2
[17] = molecular target: Muscarinic acetylcholine receptor DM1 (Drosophila melanogaster) (UniProt P16395); assay: Displacement of [3H]QNB from Drosophila melanogaster mAChR at 100000 nM by scintillation counting
Sequence of Muscarinic acetylcholine receptor DM1 (Drosophila melanogaster) (P16395 whole entry): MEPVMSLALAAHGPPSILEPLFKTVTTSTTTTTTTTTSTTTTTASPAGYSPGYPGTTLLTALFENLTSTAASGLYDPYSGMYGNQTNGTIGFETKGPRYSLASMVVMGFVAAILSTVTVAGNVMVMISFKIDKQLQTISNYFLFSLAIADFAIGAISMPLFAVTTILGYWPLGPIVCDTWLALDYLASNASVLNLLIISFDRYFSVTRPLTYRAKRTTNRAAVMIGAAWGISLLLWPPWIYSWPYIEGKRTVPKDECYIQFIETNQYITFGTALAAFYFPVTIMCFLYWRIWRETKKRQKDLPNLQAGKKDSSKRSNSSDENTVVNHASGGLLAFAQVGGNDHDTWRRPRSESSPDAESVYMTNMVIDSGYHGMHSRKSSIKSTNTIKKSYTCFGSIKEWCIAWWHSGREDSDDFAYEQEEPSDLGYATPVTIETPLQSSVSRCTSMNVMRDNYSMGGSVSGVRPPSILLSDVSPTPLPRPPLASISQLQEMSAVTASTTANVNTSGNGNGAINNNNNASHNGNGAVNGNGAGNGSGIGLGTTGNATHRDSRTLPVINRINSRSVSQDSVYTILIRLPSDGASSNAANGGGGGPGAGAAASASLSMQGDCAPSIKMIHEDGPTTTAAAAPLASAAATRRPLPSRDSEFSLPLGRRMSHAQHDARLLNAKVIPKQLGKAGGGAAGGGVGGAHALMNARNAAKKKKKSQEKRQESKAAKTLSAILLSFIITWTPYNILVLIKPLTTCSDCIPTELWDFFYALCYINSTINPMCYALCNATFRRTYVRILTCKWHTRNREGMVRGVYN

[18] = molecular target: Muscarinic acetylcholine receptor DM1 (Drosophila melanogaster) (UniProt P16395); assay: Displacement of [3H]AF-DX 384 from Drosophila melanogaster mAChR at 100000 nM by scintillation counting
Musca domestica [19] = assay: Toxicity to Musca domestica (house fly) assessed as mortality at 7.5 ug/fly measured after 2.5 hr; type: functional; procedure, shortened: as §1
Musca domestica [20] = assay: Toxicity to Musca domestica (house fly) assessed as mortality at 7.5 ug/fly measured after 24 hr; type: functional; procedure, shortened: as §1
Musca domestica [21] = assay: Toxicity to Musca domestica (house fly) assessed as mortality at 7.5 ug/fly measured after 0.5 hr; type: functional; procedure, shortened: as §1
Musca domestica [22] = assay: Toxicity to Musca domestica (house fly) assessed as mortality at 7.5 ug/fly measured after 1 hr; type: functional; procedure, shortened: as §1
Musca domestica [23] = assay: Toxicity to Musca domestica (house fly) assessed as mortality at 7.5 ug/fly measured after 1.5 hr; type: functional; procedure, shortened: as §1

T1 sequence (P16395 whole entry): as above

Row | Compound | Ki [1] | Activity (Musca domestica [2]) | Activity (Musca domestica [3]) | Activity (Musca domestica [4]) | Ki [5] | Activity (Musca domestica [6]) | Activity (Musca domestica [7]) | Activity (Musca domestica [8]) | Activity (Musca domestica [9]) | Activity (Musca domestica [10]) | Activity (Musca domestica [11]) | Activity (Musca domestica [12]) | other results
1 | CN1[C@@H]2CC[C@H]1C[C@@H](OC(=O)N1Cc3ccccc3NC1=O)C2 | 640 nM | 23% | 7% | 23% | 570 nM | 0% | 70% | 0% | 17% | 43% | 17% | 10% | 
2 | Cc1noc(C2CN3CCC2CC3)n1 (stereo not drawn) | 1320 nM | 60% | 13% | 47% | 1330 nM | 3% | 100% | 3% | 33% | 83% | 20% | 13% | inhibition (INH) (Musca domestica [13]): 49%; inhibition (INH) (Musca domestica [14]): 16%; inhibition (INH) (Musca domestica [15]): 9%; inhibition (INH) (Musca domestica [16]): 80%
3 | CCOC(=O)c1c(C)[nH]c2ccc3c(c12)CN1CCc2cc(OC)ccc2C1O3 (stereo not drawn) | 1030 nM |  |  | 20% | 1430 nM | 13% |  | 13% |  |  | 13% | 13% | 
4 | O=[N+]([O-])/N=C1\NCCN1Cc1ccc(Cl)nc1 |  |  |  |  |  |  |  |  |  |  |  |  | inhibition [17]: 1%; inhibition [18]: 3%
5 | Cc1ccc(C[N+](C)(C)C)o1 [5-METHYLFURMETHIODIDE] | 14900 nM |  |  |  | 12300 nM |  |  |  |  |  |  |  | 
6 | CC(=O)OC1CN2CCC1CC2 (stereo not drawn) [ACECLIDINE] | 130000 nM | 27% | 3% | 33% | 114000 nM | 3% | 100% | 0% | 10% | 30% | 3% | 3% | 
7 | CC#CCOC(=O)C1=CCCN(C)C1 [ARECAIDINE BUT-2-YNYL ESTER] | 1500 nM | 9% | 4% | 3% | 1560 nM | 3% | 10% | 3% | 8% | 9% | 3% | 3% | 
8 | C#CCOC(=O)C1=CCCN(C)C1 [ARECAIDINE PROPARGYL ESTER] | 4490 nM | 100% | 87% | 17% | 5200 nM | 0% | 100% | 0% | 100% | 100% | 0% | 0% | 
9 | CCOP(=O)(OCC)Oc1nc(Cl)c(Cl)cc1Cl [CHLORPHRIFOS OXON] | > 100000 nM |  |  |  | > 100000 nM |  |  |  |  |  |  |  | inhibition [17]: 17%; inhibition [18]: 29%
10 | O=[N+]([O-])NC1=NCCN1Cc1ccc(Cl)nc1 [IMIDACLOPRID] | > 100000 nM |  |  |  | > 100000 nM |  |  |  |  |  |  |  | 
11 | COc1ccccc1CNCCCCCCNCCCCCCCCNCCCCCCNCc1ccccc1OC.Cl.Cl.Cl.Cl [METHOCTRAMINE HYDROCHLORIDE] | 2850 nM |  |  | 100% | 3860 nM | 100% |  | 100% |  |  | 100% | 100% | Activity (Musca domestica [19]): 0%; Activity (Musca domestica [20]): 3%; Activity (Musca domestica [21]): 17%; Activity (Musca domestica [22]): 10%; Activity (Musca domestica [23]): 0%
12 | C[N+]1(C)[C@@H]2CC[C@H]1C[C@@H](OC(=O)C(CO)c1ccccc1)C2.O=[N+]([O-])[O-] (stereo partly drawn) [METHYLATROPINE NITRATE] | 2.4 nM | 20% | 7% | 17% | 1.8 nM | 7% | 23% | 13% | 20% | 23% | 7% | 7% | 
13 | O=C1CCCN1CC#CCN1CCCC1 [OXOTREMORINE] | 19400 nM |  |  |  | 21500 nM |  |  |  |  |  |  |  | 
14 | CCOP(=O)(OCC)Oc1ccc([N+](=O)[O-])cc1 [PARAOXON] | > 100000 nM |  |  |  | > 100000 nM |  |  |  |  |  |  |  | inhibition [17]: 0%; inhibition [18]: 13%
15 | CC[C@@H]1C(=O)OC[C@@H]1Cc1cncn1C [PILOCARPINE] |  | 10% | 7% | 3% |  | 0% | 67% | 0% | 7% | 23% | 0% | 0% | 
16 | CN1CCN(CC(=O)N2c3ccccc3C(=O)Nc3cccnc32)CC1 [PIRENZEPINE] | 430 nM | 20% | 10% | 20% | 390 nM | 7% | 27% | 7% | 13% | 27% | 7% | 7% | 
17 | Br.CN1[C@@H]2C[C@@H](OC(=O)[C@H](CO)c3ccccc3)C[C@H]1[C@@H]1O[C@@H]12.O.O.O [SCOPOLAMINE HYDROBROMIDE] |  | 0% | 0% | 10% |  | 3% | 20% | 3% | 0% | 3% | 3% | 3% | 
